Active and inactive are the calls of the source. No cut-off for these calls is given here.

For orientation: inhibition means the share of the control response that was lost under treatment. As a reminder, the ΔTm is the shift of the melting midpoint relative to a reference. As a reminder, the IC50 is the concentration at which inhibition is half-maximal.

The test system of assay [1] is MDA-MB-231. The assay is described as follows: Antiproliferative activity against human MDA-MB-231 cells assessed as reduction in cell viability at 15 uM after 72 hrs by MTT assay relative to control. In kind it is functional. Put shortly:
(§1)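 Human cancer lines from ATCC, cultured per supplier instructions; ~5000 cells/well seeded 24 h before treatment at 37 °C, CO2. Exposed to vehicle (0.5% DMSO) or serially diluted compound (0.1 to 15 or 20 µM) for 72 h at 37 °C. MTT 100 µg added, 4 h at 37 °C; formazan dissolved in DMSO, absorbance 570 nm. Percent inhibition vs vehicle wells; triplicate, mean ± SEM.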
(In general: Formazan colour is commonly taken as a measure of viable cells.)

Assay [2] in a line: Antiproliferative activity against human HCT116 cells assessed as reduction in cell viability at 15 uM after 72 hrs by MTT assay relative to control. In kind it is functional, HCT-116. Put shortly: as §1
The subject of another assay is PC-3. The assay is described as follows: Antiproliferative activity against human PC3 cells at 0.1 to 20 uM after 72 hrs by MTT assay. In kind it is functional, cell-based. Put shortly:
as §1

The subject of assay [3] is A-431. In words: Antiproliferative activity against human A431 cells assessed as reduction in cell viability at 15 uM after 72 hrs by MTT assay relative to control. In kind it is functional, cell-based. In short, it runs like this:
as §1

A short description of assay [4]: Binding affinity to telomeric DNA (unknown origin) assessed as change in melting temperature at 50 uM by circular dichroism spectroscopic analysis in presence of K+ ion. In short, it runs like this:
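CD melting: telomeric DNA 10 µM in 10 mM lithium cacodylate pH 7.2 with 10 mM KCl, 90 mM LiCl, plus ligand. Ellipticity followed against temperature; ΔTm taken as Tm with ligand minus Tm of DNA alone.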
In general terms: CD spectra are sensitive to the conformation of chiral molecules.

Assay [5] is described as follows: Binding affinity to c-myc G-quadruplex DNA (unknown origin) assessed as stabilization of preformed parallel topology at 1 to 6 molar equivalents by circular dichroism spectroscopic analysis in absence of metal ion. In short, it runs like this:
(§2)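 CD titration of promoter quadruplex DNA (12.5 µM strand) in 50 mM Tris-HCl pH 7.2, no added monovalent cations. Ligand from 5 mM DMSO stock added stepwise by molar equivalents. Spectra 220–320 nm, 1 mm path, 25 °C, 100 nm/min, 2 s response, average of 3 scans. Ellipticity change at ~260 nm (positive) and ~240 nm (negative) followed.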

The subject of another assay is A549. In words: Antiproliferative activity against human A549 cells at 0.1 to 20 uM after 72 hrs by MTT assay. In kind it is functional, cell-based. Put shortly: as §1
Assay [6] is described as follows: Binding affinity to c-myc G-quadruplex DNA (unknown origin) assessed as change in melting temperature at 50 uM by circular dichroism spectroscopic analysis. In short, it runs like this:
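CD melting: c-MYC DNA 10 µM strand in 10 mM lithium cacodylate pH 7.2, 1 mM KCl, 99 mM LiCl. Annealed 95 °C 5 min, cooled slowly to room temperature, then 5 equiv ligand (50 µM) added and incubated overnight. Ellipticity at 263 nm, 20–95 °C at 1 °C/min. Sigmoidal Boltzmann fit; ΔTm = Tm(DNA+ligand) − Tm(DNA).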

A further assay deals with HeLa. In words: Antiproliferative activity against human HeLa cells at 0.1 to 20 uM after 72 hrs by MTT assay. In kind it is functional, cell-based. Put shortly: as §1
The nature of assay [7]: Binding affinity to c-Kit1 G-quadruplex DNA (unknown origin) assessed as stabilization of preformed parallel topology up to 5 molar equivalents by circular dichroism spectroscopic analysis in absence of metal ion. In short, it runs like this: as §2
Assay [8] is described as follows: (§3) Antiproliferative activity against human HCT116 cells assessed as reduction in cell viability at 20 uM after 72 hrs by MTT assay relative to control. The format is functional. Particulars: HCT-116, 72 h. Put shortly: as §1
For assay [9], the system named is MDA-MB-231. The assay is described as follows: Antiproliferative activity against human MDA-MB-231 cells assessed as reduction in cell viability at 20 uM after 72 hrs by MTT assay relative to control. In kind it is functional. Particulars: MDA-MB-231, 72 h. Put shortly: as §1
Assay [10] is described as follows: Binding affinity to c-myc G-quadruplex DNA (unknown origin) by UV-visible absorption spectroscopic analysis. In short, it runs like this:
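UV–vis titration, 225–600 nm, 10 mm cuvette. Ligand at 30 µM in 100 mM KCl, 10 mM lithium cacodylate pH 7.2 was titrated to saturation with c-MYC DNA pre-annealed in the same buffer (95 °C 5 min, slow cooling). Binding constant from a half-reciprocal fit; mean of 3 independent experiments.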

Assay [11] in a line: Binding affinity to c-Kit1 G-quadruplex DNA (unknown origin) assessed as change in melting temperature at 50 uM by circular dichroism spectroscopic analysis. Put shortly:
(§4)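 CD melting of 10 µM DNA strand in 10 mM lithium cacodylate pH 7.2 with 90 mM LiCl and 10 mM KCl (c-KIT1 and duplex). c-KIT1 annealed at 95 °C for 5 min, slowly cooled, then given 5 equiv ligand (50 µM) overnight. Ellipticity read at 263 nm, 1 °C/min from 15–95 °C for c-KIT1. Sigmoidal Boltzmann fit. ΔTm = Tm(DNA+ligand) − Tm(DNA).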

The nature of assay [12]: Binding affinity to duplex DNA (unknown origin) assessed as change in melting temperature at 50 uM by circular dichroism spectroscopic analysis. Put shortly:
as §4

Assay [13] is described as follows: Binding affinity to c-myc G-quadruplex DNA (unknown origin) assessed as stabilization of preformed parallel topology up to 5 molar equivalents by circular dichroism spectroscopic analysis in absence of metal ion. Put shortly:
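Ligand added from a 5 mM DMSO stock up to 5 equiv. Scanned 220–320 nm, 1.0 mm cuvette, 100 nm/min, 25 °C. Each spectrum is the average of 3 scans.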

Assay [14] relates to A-431. The assay is described as follows: Antiproliferative activity against human A431 cells assessed as reduction in cell viability at 20 uM after 72 hrs by MTT assay relative to control. In kind it is functional. The note with it: A-431, 72 h. Put shortly:
as §1

The nature of assay [15]: Binding affinity to c-myc DNA mutant (unknown origin) up to 80 uM incubated for 30 mins by Taq DNA polymerase stop assay. In short, it runs like this: (§5)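 Taq polymerase stop assay. 32P-labelled primer plus 50 nM cold primer annealed to 100 nM template carrying c-MYC quadruplex or mutated c-MYC sequence. Ligand 0–80 µM, 30 min at room temperature, then 0.5 U Taq, 55 °C for 30 min. Products run on 15% denaturing PAGE and phosphorimaged. Normalised % stop product plotted against ligand concentration; IC50 is 50% stop. Two independent experiments.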

Assay [16] is described as follows: Binding affinity to c-myc G-quadruplex DNA (unknown origin) incubated for 30 mins by Taq DNA polymerase stop assay. In short, it runs like this: as §5
The subject of another assay is HCT-116. The assay is described as §3. The format is functional. Put shortly: as §1

With `COc1ccc2c(c1OC)C(CC(C)=O)N(C)c1c-2ccc2cc3c(cc12)OCO3` (racemic) [listing 1 of 2 here], the inhibition at 15 µM in the assay with MDA-MB-231 [1] (Homo sapiens, MDA-MB-231, 72 h) was found to be 16.1%; in assay [2] (Homo sapiens, HCT-116, 72 h) it was 28.7%.

As for `COc1ccc2c(c1OC)C(CC(C)=O)N(C)c1c-2ccc2cc3c(cc12)OCO3` (racemic) [listing 2 of 2 here], the result (in the assay on PC-3; in the assay on A549; with HeLa; in [7]) was inactive. For the same compound, in the assay with A-431 [3], the inhibition result was “inactive”. For the same compound, the ΔTm is 1 °C in assay [4] and 2.6 °C in [6]. Moreover, in [5], the result was Active.

Take `COc1ccc2c(c1OC)C(CC(C)=O)N(C)c1c-2ccc2cc3c(cc12)OCO3` (single isomer, unassigned; (+)) [listing 1 of 2 here]: the “inhibition (INH)” value with MDA-MB-231 [1] is given as 24.3%; in assay [2], 47.84%.

For the compound `COc1ccc2c(c1OC)C(CC(C)=O)N(C)c1c-2ccc2cc3c(cc12)OCO3` (single isomer, unassigned; (+)) [listing 2 of 2 here], the result in the assay with PC-3, with A549 and in the assay with HeLa was inactive. The inhibition result in the assay on A-431 [3] was “inactive”.

As for `COc1ccc2c(c1OC)C(CC(C)=O)N(C)c1c-2ccc2cc3c(cc12)OCO3` (stereo in doubt) [listing 1 of 2 here], the figures for the “inhibition (INH)” value (with MDA-MB-231 [1]; in assay [2]) were 20.81% and 36.88%, respectively.

For `COc1ccc2c(c1OC)C(CC(C)=O)N(C)c1c-2ccc2cc3c(cc12)OCO3` (stereo in doubt) [listing 2 of 2 here], the outcome with PC-3, in the assay with A549 and in the assay with HeLa was inactive. Also, the inhibition entry in the assay on A-431 [3] was “inactive”.

In the case of `COc1ccc2c(c[n+](C)c3c4cc5c(cc4ccc23)OCO5)c1OC` [CHELERYTHRINE], the inhibition at 20 µM (in [8]; in the assay on MDA-MB-231 [9]; in the assay with A-431 [14]) was 100% throughout. The K in assay [10] was 7.35 ×10⁵ /M. The thermal shift (ΔTm) worked out at 24.3 °C in assay [11], 0.1 °C in assay [12] and 19.6 °C in assay [6]. Besides, the outcome in [13] and in [7] was Active. The outcome in assay [15] was inactive. In addition, the Activity result in assay [16] was “Dose-dependent effect”. In [16], this compound registered an IC50 of 6.6 µM.

As for `COc1ccc2c(c1OC)CN(C)c1c-2ccc2cc3c(cc12)OCO3` [DIHYDROCHELERYTHRINE], in the assay with HCT-116, the inhibition result was “inactive”. Also, the outcome (in the assay on PC-3; with A549; in assay [15]; in the assay on HeLa) was inactive. Besides, the figures for the inhibition at 20 µM in the assay with MDA-MB-231 [9] and in the assay with A-431 [14] were 8.65% and 30.4%, respectively. In assay [10], this compound returned a K of 5.5 ×10⁵ /M. Also, the ΔTm in [11] was 17.6 °C; in [12] it was -1 °C; in assay [6] it was 24 °C. The result in [13] and in assay [7] was Active. In addition, the Activity entry in assay [16] was “Dose-dependent effect”. Moreover, the IC50 in assay [16] stood at 5.8 µM.

As to `COc1cccc2c1C(=O)c1c(O)c3c(c(O)c1C2=O)C[C@@](O)(C(=O)CO)C[C@@H]3O[C@H]1C[C@H](N)[C@H](O)[C@H](C)O1` [DOXORUBICIN], the inhibition at 20 µM in assay [8] was 98%; in the assay with MDA-MB-231 [9], 92.7%; in the assay with A-431 [14], 98.1%.

(Values after ChEMBL document CHEMBL3808356, “Dihydrochelerythrine and its derivatives: Synthesis and their application as potential G-quadruplex DNA stabilizing agents” (Bioorg Med Chem, 2016).)
